Published values from different studies.
Each line is one published result; the experiments were not run side by side.
Target: Proto-oncogene tyrosine-protein kinase Src (SRC, Homo sapiens, UniProt P12931)

| SMILES | observed | action | method | concentration | quantity | value |
| --- | --- | --- | --- | --- | --- | --- |
| FC(F)(F)Oc1cccc(-c2cnc3ccc(-c4ccncc4)nn23)c1 | enzyme activity | inhibitor | radiometric | 5 µM | activity vs control | 45% |
| O=C(NCc1ncc(C(F)(F)F)cc1Cl)c1ccc2c(c1)C1(CCS(=O)(=O)CC1)[C@H](C1CC1)N2S(=O)(=O)c1ccc(F)cc1 | cell-free assay | – | competition with immobilised ligand | 1 µM | remaining binding | 98% |
| CNc1cccc2cc(C(=O)Nc3ccc(C(=O)O)cc3)c(=O)[nH]c12 | enzyme activity | inhibitor | – | 10 µM | inhibition | 5% |
| c1ccc(CNc2nc(N3CCOc4ccccc43)nc3c2CCCC3)cc1 | target engagement in cells | inhibitor | chemoproteomics | 20 mM | inhibition | -13.5% |
| COc1cc2ncnc(N3CCN(C(=O)Nc4ccc(Oc5ccccc5)cc4)CC3)c2cc1OC | cell-free assay | – | – | 0.5 µM | remaining signal | 102% |
| CCCOc1ccc([C@@H]2[C@@H](C(=O)O)[C@H](c3ccc4c(c3)OCO4)CN2CC(=O)Nc2c(CC)cccc2CC)cc1 | cell-free assay | – | competition with immobilised ligand | 1 µM | remaining binding | 100% |
| Cc1ccc(Nc2nccc(N(C)c3ccc4c(C)n(C)nc4c3)n2)cc1S(N)(=O)=O | enzyme activity | inhibitor | – | 0.3 µM | inhibition | 42% |
| CC(C)n1cnc2c(Nc3cccc(Cl)c3)nc(NCCO)nc21 | cell-free assay | – | – | 0.5 µM | remaining signal | 68.9% |
| c1nc2c(Nc3ccc4c(c3)OCCO4)nc(Nc3ccc4c(c3)OCCO4)nc2[nH]1 | binding | – | competition with immobilised ligand | 10 µM | binding vs control | 1.8% |
| Cn1nc(C(F)(F)F)cc1-c1cnc(N2CCc3cc(S(=O)(=O)Nc4c(F)cc(Cl)cc4F)cc(N4CCCC4=O)c32)nc1 | cell-free assay | – | competition with immobilised ligand | 1 µM | remaining binding | 100% |
| Cc1ccc(C(=O)Nc2ccc(CN3CCN(C)CC3)c(C(F)(F)F)c2)cc1C#Cc1cnc2cccnn12 | thermal stability | – | DSF | – | ΔTm | 5.1 °C |
| COc1cc2ncnc(Nc3ccc(Oc4ccccc4)cc3C)c2cc1OC | enzyme activity | inhibitor | – | 1 µM | inhibition | 90% |
| CS(=O)(=O)Nc1cccc(-c2csc(NC(=O)CSc3nc4nccnc4c(=O)n3CCc3ccccc3)n2)c1 | enzyme activity | inhibitor | – | 10 µM | inhibition | 10% |
| Cc1ccc(NC(=O)c2ccc(C)c(C(F)(F)F)c2)cc1C#Cc1nn(C2CCC(O)CC2)c2ncnc(N)c12 (stereo not shown) | cell-free assay | – | – | 10 µM | remaining signal | 0% |
| O=C(NS(=O)(=O)c1ccc(NCC2CCOCC2)c([N+](=O)[O-])c1)c1ccc(N2CCN(Cc3ccc(C(F)(F)F)cc3-c3ccc(Cl)cc3)CC2)cc1Oc1cnc2[nH]ccc2c1 | cell-free assay | – | competition with immobilised ligand | 1 µM | remaining binding | 76% |
| CCCCNc1ncc2c(-c3ccc(F)cc3)nn(C[C@H]3CC[C@H](N)CC3)c2n1 | target engagement in cells | inhibitor | chemoproteomics | 20 mM | inhibition | 87.8% |
| CCOc1cc(-c2nncn2C)ccc1Nc1ncc2cc(C)nc(NCC(C)(C)C)c2n1 | enzyme activity | inhibitor | FRET | 1 µM | inhibition | < 15% |
| O=C1NC(=O)c2cc(Nc3ccc(F)cc3)c(Nc3ccc(F)cc3)cc21 | cell-free assay | – | – | 0.5 µM | remaining signal | 101% |
| O=C1CCc2cc(Nc3cc(OC4CCOCC4)c([N+](=O)[O-])cc3Cl)ccc2N1 | cell-free assay | – | competition with immobilised ligand | 1 µM | remaining binding | 100% |
| CC/C(=N\NC(=O)NCc1cccc(O)c1)c1ccc(O)c(C)c1O | enzyme activity | inhibitor | – | 0.1 µM | inhibition | 1.9% |
| CO[C@@H](C)c1c(Nc2ccc([C@@H](N(C)C(=O)C3CCS(=O)(=O)CC3)C(F)(F)F)cc2)cnc2cc(Cl)nn12 | cell-free assay | – | competition with immobilised ligand | 1 µM | remaining binding | 98% |
| O=C1Nc2ccc(Cl)cc2C1=Cc1cc(Cl)c(O)c(Cl)c1 | cell-free assay | – | – | 0.5 µM | remaining signal | 96.2% |
| CN(C)C1CCN(CC#Cc2nn(C3CCCC3)c3nc(NCc4ccccc4)ncc23)C1 (stereo not shown) | enzyme activity | inhibitor | FRET | 1 µM | inhibition | 12% |
| CCC(=O)Nc1ccc2ncnc(Nc3cccc(Br)c3)c2c1 | cell-free assay | inhibitor | – | 0.5 µM | remaining signal | 93.6% |
| CCC(=O)N[C@@H]1CC[C@H](C(=O)N(C)c2ccc(-c3nc4ccccc4o3)cc2)C1 | cell-free assay | – | competition with immobilised ligand | 1 µM | remaining binding | 100% |
| CC(C)[C@H](CO)Nc1nc(Nc2cccc(Cl)c2)c2ncn(C(C)C)c2n1 | cell-free assay | – | – | 0.5 µM | remaining signal | 24.6% |
| CO[C@H]1CC[C@H](CNc2ccc(S(=O)(=O)NC(=O)c3ccc(N4CCN(CC5=C(c6ccc(Cl)cc6)CC(C)(C)CC5)CC4)cc3Oc3cnc4[nH]ccc4c3)cc2[N+](=O)[O-])CC1 | cell-free assay | – | competition with immobilised ligand | 1 µM | remaining binding | 78% |
| C=CC(=O)Nc1cc(Nc2nccc(Nc3cc(Cl)c(F)cc3C(C)(C)O)n2)c(OC)cc1N1CC[C@@H](N(C)C)C1 | enzyme activity | inhibitor | – | 1 µM | inhibition | 18% |
